From ChEMBL document CHEMBL4138097, “Investigation of pyrazolo-sulfonamides as putative small molecule oxytocin receptor agonists” (Eur J Med Chem, 2017)
Calls of active or inactive are those of the source. The rule behind the calls is not given here. Where a SMILES comes first, the peptide text is derived from it. Bridges are numbered along the chain shown (N, C = ends). [ ]: non-standard residue; d: D form. Orn = NCCC[C@H](N)C(=O)O; Mpa = O=C(O)CCS

Key:
Oxytocin receptor [1] = molecular target: T1, Oxytocin receptor (Homo sapiens, UniProt P30559); assay: Antagonist activity at human OTR expressed in HEK293 cell membranes assessed as inhibition of OT-induced IP1 accumulation measured after 1 hr by fluorescence assay; type: functional, cell-based
T1 sequence (P30559 whole entry): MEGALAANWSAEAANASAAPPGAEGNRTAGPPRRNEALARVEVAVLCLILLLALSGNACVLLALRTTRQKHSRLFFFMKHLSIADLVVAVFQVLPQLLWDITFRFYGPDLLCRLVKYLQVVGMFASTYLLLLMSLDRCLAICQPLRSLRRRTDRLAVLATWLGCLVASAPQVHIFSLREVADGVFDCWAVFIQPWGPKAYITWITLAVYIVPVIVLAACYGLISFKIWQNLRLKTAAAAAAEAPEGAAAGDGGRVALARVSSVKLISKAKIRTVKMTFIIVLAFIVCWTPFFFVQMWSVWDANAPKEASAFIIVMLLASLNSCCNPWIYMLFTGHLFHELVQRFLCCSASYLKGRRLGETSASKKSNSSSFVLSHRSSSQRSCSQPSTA

Vasopressin V1a receptor [2] = molecular target: T2, Vasopressin V1a receptor (Homo sapiens, UniProt P37288); assay: Antagonist activity at human vasopressin 1a receptor expressed in HEK293 cell membranes assessed as inhibition of AVP-induced IP1 accumulation by measuring IP1 level at 100 nM measured after 1 hr by fluorescence assay relative to control; type: functional, cell-based; set-up: scale not given: the % may be the effect or the level left
Target sequence in this assay (P37288 whole entry, looked up): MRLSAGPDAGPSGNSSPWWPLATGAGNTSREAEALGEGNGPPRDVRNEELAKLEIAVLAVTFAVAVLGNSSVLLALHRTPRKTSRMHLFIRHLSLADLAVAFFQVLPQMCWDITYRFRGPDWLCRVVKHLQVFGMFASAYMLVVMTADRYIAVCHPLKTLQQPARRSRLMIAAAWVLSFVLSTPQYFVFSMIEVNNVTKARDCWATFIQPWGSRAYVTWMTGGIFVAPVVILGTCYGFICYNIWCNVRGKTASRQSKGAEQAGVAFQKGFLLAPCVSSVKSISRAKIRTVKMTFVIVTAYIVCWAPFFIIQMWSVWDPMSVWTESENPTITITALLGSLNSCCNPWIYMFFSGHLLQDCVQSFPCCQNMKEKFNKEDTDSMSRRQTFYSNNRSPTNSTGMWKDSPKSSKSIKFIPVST

Vasopressin V1a receptor [3] = molecular target: T2, Vasopressin V1a receptor; assay: (§1) Antagonist activity at human vasopressin 1a receptor expressed in HEK293 cell membranes assessed as inhibition of AVP-induced increase in Ca2+ flux by measuring intracellular calcium level at 10 uM preincubated for 5 mins followed by AVP addition measured after 5 mins for every 2 secs by Ca5 dye based FLIPR assay (reference value: 5.2 +/- 0.2%); type: functional
Summary of the method: (§2)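 HEK cells were pre-incubated 5 min with compound (10 μM) or vehicle (0.1% DMSO). Agonist was then added: OT for hOTR, AVP for hV1aR. Peak Ca5 fluorescence was taken as fold-change over baseline. A 4-parameter fit gave pEC50 and Max. Run in duplicate with 5-6 independent replicates, mean ± S.E.M.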
Target sequence in this assay (P37288 whole entry, looked up): as above

Vasopressin V1a receptor [4] = molecular target: T2, Vasopressin V1a receptor; assay: Antagonist activity at human vasopressin 1a receptor expressed in HEK293 cell membranes assessed as inhibition of AVP-induced IP1 accumulation measured after 1 hr by fluorescence assay; type: functional, cell-based
Target sequence in this assay (P37288 whole entry): as the sequence (P37288 whole entry, looked up) above

Oxytocin receptor [5] = molecular target: T1, Oxytocin receptor; assay: Antagonist activity at human OTR expressed in CHO cell membranes assessed as inhibition of OT-induced IP1 accumulation measured after 1 hr by fluorescence assay; type: functional, cell-based
[6] = molecular target: T3, Oxytocin receptor (Homo sapiens) (UniProt P30559); assay: Positive allosteric modulation of human OTR expressed in HEK293 cell membranes assessed as increase in OT-induced IP1 accumulation at 10 uM measured after 1 hr by fluorescence assay; type: functional, cell-based
T3 sequence (whole entry): T1 sequence (P30559 whole entry)
Summary of the method: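 hOTR-transfected HEK cells treated with ~EC10 OT (3 nM) plus compound (10 μM) or vehicle (0.1% DMSO). IP1 measured and compared with OT plus vehicle. Mean ± S.E.M.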

[7] = molecular target: T3, Oxytocin receptor (Homo sapiens); assay: Agonist activity at human OTR expressed in CHO cell membranes assessed as induction of IP1 accumulation at 0.1 to 10 uM measured after 1 hr by fluorescence assay; type: functional, cell-based
Summary of the method: (§3)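 IP1 accumulation in HEK or stably transfected CHO cells expressing hOTR or hV1aR. Compounds tested alone at 100 nM and 10 μM against vehicle (basal). Reference agonist was OT 10 nM at hOTR or AVP 10 nM at hV1aR. Non-transfected HEK cells given OT served as a specificity check. Mean ± S.E.M.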

Vasopressin V1a receptor [8] = molecular target: T2, Vasopressin V1a receptor; assay: Antagonist activity at human vasopressin 1a receptor expressed in CHO cell membranes assessed as inhibition of AVP-induced IP1 accumulation by measuring IP1 level at 10 uM measured after 1 hr by fluorescence assay relative to control; type: functional, cell-based; set-up: scale not given: the % may be the effect or the level left
Target sequence in this assay (P37288 whole entry, looked up): as above

Vasopressin V1a receptor [9] = molecular target: T2, Vasopressin V1a receptor; assay: Agonist activity at human vasopressin 1a receptor expressed in CHO cell membranes assessed as increase in Ca2+ flux at 0.1 to 10 uM measured after 5 mins for every 2 secs by Ca5 dye based FLIPR assay; type: functional
Summary of the method: (§4)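 Intracellular Ca2+ read by FLIPR with Ca5 dye in HEK or stably transfected CHO cells expressing hOTR or hV1aR. Compounds added alone at 100 nM and 10 μM. Response taken as the change in fluorescence.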
Target sequence in this assay (P37288 whole entry, looked up): as above

[10] = molecular target: T3, Oxytocin receptor (Homo sapiens); assay: Agonist activity at human OTR expressed in HEK293 cell membranes assessed as increase in Ca2+ flux at 0.1 to 10 uM measured after 5 mins for every 2 secs by Ca5 dye based FLIPR assay; type: functional; summary of the method: as §4
[11] = molecular target: T3, Oxytocin receptor (Homo sapiens); assay: Antagonist activity at human OTR expressed in CHO cell membranes assessed as inhibition of OT-induced IP1 accumulation by measuring IP1 level at 10 uM measured after 1 hr by fluorescence assay relative to control; type: functional, cell-based; set-up: scale not given: the % may be the effect or the level left
Vasopressin V1a receptor [12] = molecular target: T2, Vasopressin V1a receptor; assay: Antagonist activity at human vasopressin 1a receptor expressed in CHO cell membranes assessed as inhibition of AVP-induced IP1 accumulation by measuring IP1 level at 100 nM measured after 1 hr by fluorescence assay relative to control; type: functional, cell-based; set-up: scale not given: the % may be the effect or the level left
Target sequence in this assay (P37288 whole entry, looked up): as above

Oxytocin receptor [13] = molecular target: T1, Oxytocin receptor; assay: Displacement of [3H]-oxytocin from human OTR expressed in HEK293 cell membranes after 90 mins by microbeta scintillation counting method
[14] = molecular target: T3, Oxytocin receptor (Homo sapiens); assay: Agonist activity at human OTR expressed in HEK293 cell membranes induction of IP1 accumulation at 0.1 to 10 uM measured after 1 hr by fluorescence assay; type: functional, cell-based; summary of the method: as §3
[15] = molecular target: T3, Oxytocin receptor (Homo sapiens); assay: Antagonist activity at human OTR expressed in CHO cell membranes assessed as inhibition of OT-induced IP1 accumulation by measuring IP1 level at 100 nM measured after 1 hr by fluorescence assay relative to control; type: functional, cell-based; set-up: scale not given: the % may be the effect or the level left
Vasopressin V1a receptor [16] = molecular target: T2, Vasopressin V1a receptor; assay: Agonist activity at human vasopressin 1a receptor expressed in HEK293 cell membranes assessed as increase in Ca2+ flux at 0.1 to 10 uM measured after 5 mins for every 2 secs by Ca5 dye based FLIPR assay; type: functional; summary of the method: as §4
Target sequence in this assay (P37288 whole entry, looked up): as above

[17] = molecular target: T3, Oxytocin receptor (Homo sapiens); assay: Antagonist activity at human OTR expressed in HEK293 cell membranes assessed as inhibition of OT-induced IP1 accumulation by measuring IP1 level at 10 uM measured after 1 hr by fluorescence assay relative to control; type: functional, cell-based; set-up: scale not given: the % may be the effect or the level left
Vasopressin V1a receptor [18] = molecular target: T2, Vasopressin V1a receptor; assay: Agonist activity at human vasopressin 1a receptor expressed in CHO cell membranes assessed as induction of IP1 accumulation at 0.1 to 10 uM measured after 1 hr by fluorescence assay; type: functional, cell-based; summary of the method: as §3
[19] = molecular target: T3, Oxytocin receptor (Homo sapiens); assay: Agonist activity at human OTR expressed in CHO cell membranes assessed as increase in Ca2+ flux at 0.1 to 10 uM measured after 5 mins for every 2 secs by Ca5 dye based FLIPR assay; type: functional; summary of the method: as §4
Vasopressin V1a receptor [20] = molecular target: T2, Vasopressin V1a receptor; assay: Displacement of [3H]-vasopressin from human vasopressin 1a receptor expressed in HEK293 cell membranes after 90 mins by microbeta scintillation counting method
Target sequence in this assay (P37288 whole entry): as the sequence (P37288 whole entry, looked up) above

[21] = molecular target: T3, Oxytocin receptor (Homo sapiens); assay: Antagonist activity at human OTR expressed in HEK293 cell membranes assessed as inhibition of OT-induced IP1 accumulation by measuring IP1 level at 100 nM measured after 1 hr by flourescence assay relative to control; type: functional, cell-based; set-up: scale not given: the % may be the effect or the level left
Vasopressin V1a receptor [22] = molecular target: T2, Vasopressin V1a receptor; assay: Agonist activity at human vasopressin 1a receptor expressed in HEK293 cell membranes assessed as induction of IP1 accumulation at 0.1 to 10 uM measured after 1 hr by fluorescence assay; type: functional, cell-based; summary of the method: as §3
Vasopressin V1a receptor [23] = molecular target: T2, Vasopressin V1a receptor; assay: Antagonist activity at human vasopressin 1a receptor expressed in HEK293 cell membranes assessed as inhibition of AVP-induced IP1 accumulation by measuring IP1 level at 10 uM measured after 1 hr by fluorescence assay relative to control; type: functional, cell-based; set-up: scale not given: the % may be the effect or the level left
Vasopressin V1a receptor [24] = molecular target: T2, Vasopressin V1a receptor; assay: Antagonist activity at human vasopressin 1a receptor expressed in CHO cell membranes assessed as inhibition of AVP-induced IP1 accumulation by measuring IP1 level measured after 1 hr by fluorescence assay; type: functional, cell-based
Target sequence in this assay (P37288 whole entry): as the sequence (P37288 whole entry, looked up) above

[25] = molecular target: T3, Oxytocin receptor (Homo sapiens); assay: as §1, with “OTR” for “vasopressin 1a receptor”, “OT-induced” for “AVP-induced”, “OT” for “AVP”, “4.5” for “5.2”, “0.1%)” for “0.2%)”; type: functional; summary of the method: as §2

Structure (SMILES)	IC50 (Oxytocin receptor [1]; read-out: pIC50 (converted))	Activity (Vasopressin V1a receptor [2])	%max (Vasopressin V1a receptor [3])	IC50 (Vasopressin V1a receptor [4])	IC50 (Oxytocin receptor [5])	Activity [6]	Activity [7]	Activity (Vasopressin V1a receptor [8])	Activity (Vasopressin V1a receptor [9])	Activity [10]	Activity [11]	Activity (Vasopressin V1a receptor [12])	Ki (Oxytocin receptor [13])	Activity [15]	Activity (Vasopressin V1a receptor [16])	Activity [17]	Activity (Vasopressin V1a receptor [18])	Activity [19]	Ki (Vasopressin V1a receptor [20])	Activity [21]	also measured
CCOc1ccc(C[C@H]2NC(=O)CCSSC[C@@H](C(=O)N3CCC[C@H]3C(=O)N[C@@H](CCCN)C(=O)NCC(N)=O)NC(=O)[C@H](CC(N)=O)NC(=O)[C@H]([C@@H](C)O)NC(=O)[C@H]([C@@H](C)CC)NC2=O)cc1 [ATOSIBAN] ([Mpa][dY](Et)ITNCP[Orn]G-NH2; disulfide 1-6)																					IC50 (Oxytocin receptor [1]; read-out: IC50): 0.372 µM
O=S(=O)(Nc1ccnn1-c1ccccn1)c1ccc(C(F)(F)F)cc1	> 10 µM	109%	5.3%	> 10 µM	> 10 µM	inactive	inactive	83.1%	inactive	inactive	82.1%	84.8%	> 10 µM	83.2%	inactive	65.5%	inactive	inactive	> 10 µM	70.6%	Activity (Vasopressin V1a receptor [22]): inactive; Activity (Vasopressin V1a receptor [23]): 104%; IC50 (Vasopressin V1a receptor [24]): > 10 µM; %max [25]: 4.4%

More lines, main results first:

IC50 (Oxytocin receptor [1]; read-out: pIC50 (converted))	Activity (Vasopressin V1a receptor [2])	%max (Vasopressin V1a receptor [3])	IC50 (Vasopressin V1a receptor [4])	IC50 (Oxytocin receptor [5])	Activity [6]	Activity [7]	Activity (Vasopressin V1a receptor [8])	Activity (Vasopressin V1a receptor [9])	Activity [10]	Activity [11]	Activity (Vasopressin V1a receptor [12])	Ki (Oxytocin receptor [13])	Activity [15]	Activity (Vasopressin V1a receptor [16])	Activity [17]	Activity (Vasopressin V1a receptor [18])	Activity [19]	Ki (Vasopressin V1a receptor [20])	Activity [21]	Structure (SMILES)	also measured
> 10 µM	112%	5%	> 10 µM	> 10 µM	inactive	inactive	105%	inactive	inactive	94.7%	100%	> 10 µM	90.5%	inactive	72.5%	inactive	inactive	> 10 µM	82.5%	Cn1nccc1NS(=O)(=O)c1ccc(Cl)cc1	Activity [14]: inactive; Activity (Vasopressin V1a receptor [22]): inactive; Activity (Vasopressin V1a receptor [23]): 105%; IC50 (Vasopressin V1a receptor [24]): > 10 µM; %max [25]: 4%
> 10 µM	84.7%	5.1%	> 10 µM	> 10 µM	inactive	inactive	79.3%	inactive	inactive	79.5%	86.5%	> 10 µM	85.5%	inactive	90.4%	inactive	inactive	> 10 µM	98.3%	Cn1nccc1NS(=O)(=O)c1ccc(C(F)(F)F)cc1	Activity [14]: inactive; Activity (Vasopressin V1a receptor [22]): inactive; Activity (Vasopressin V1a receptor [23]): 77.9%; IC50 (Vasopressin V1a receptor [24]): > 10 µM; %max [25]: 4.4%
> 10 µM	85.9%	5.3%	> 10 µM	> 10 µM	inactive	inactive	116%	inactive	inactive	71.1%	103%	> 10 µM	83.9%	inactive	78.1%	inactive	inactive	> 10 µM	89.5%	O=S(=O)(Nc1ccnn1-c1ccccn1)c1ccc(Cl)cc1	Activity (Vasopressin V1a receptor [22]): inactive; Activity (Vasopressin V1a receptor [23]): 80.2%; IC50 (Vasopressin V1a receptor [24]): > 10 µM; %max [25]: 4.5%
